Reference: ChEMBL document CHEMBL1150822, “Additional bioactive Lyso-PAF congeners from the sponge Spirastrella abata” (J Nat Prod, 2001)
Values after ≈ are worked out from the molar mass of the structure shown. Active and inactive are the calls of the source. No cut-off for these calls is given here.

Assays:
HCT-15 = experiment: Cytotoxicity against human HCT15 cells after 48 hrs by SRB assay; type: functional; settings: HCT-15, 48 h, read-out: ED50 (the source's name)
Procedure, shortened: (§1)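 Rapidly growing cells were harvested and seeded at (1-2) × 10^4 cells/well, then preincubated for 24 h. Compounds dissolved in culture medium were added in triplicate, and cells were incubated for 48 h at 37 °C under 5% CO2. Cells were fixed with cold TCA and stained with 0.4% SRB in 1% acetic acid. Bound dye was solubilized in 10 mM unbuffered Tris base and absorbance read at 520 nm.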

SK-OV-3 = experiment: Cytotoxicity against human SKOV3 cells after 48 hrs by SRB assay; type: functional; settings: SK-OV-3, 48 h, read-out: ED50 (the source's name); procedure, shortened: as §1
SK-MEL-2 (Homo sapiens) = experiment: Cytotoxicity against human SK-MEL-2 cells after 48 hrs by SRB assay; settings: SK-MEL-2, 48 h, read-out: ED50 (the source's name)
A549 = experiment: Cytotoxicity against human A549 cells after 48 hrs by SRB assay; type: functional; settings: A549, 48 h, read-out: ED50 (the source's name); procedure, shortened: as §1
[1] = (§2) Inhibition of cholesterol biosynthesis in human Chang cells; type: functional, cell-based
XF498 = experiment: Cytotoxicity against human XF498 cells after 48 hrs by SRB assay; type: functional; settings: XF498, 48 h, read-out: ED50 (the source's name); procedure, shortened: as §1
Chang = experiment: as §2; type: functional, cell-based

IC50 [1] [µg/mL] | Compound | EC50 (HCT-15) [µg/mL] | EC50 (SK-OV-3) [µg/mL] | EC50 (SK-MEL-2 (Homo sapiens)) [µg/mL] | EC50 (A549) [µg/mL] | EC50 (XF498) [µg/mL] | Activity (Chang)
102 (≈ 213 µM) | CCCCCCCCCCCC/C=C\CCOC[C@H](O)COP(=O)([O-])OCC[N+](C)(C)C | > 30 | > 30 | > 30 | > 30 | > 30 | 
 | COc1cccc2c1C(=O)c1c(O)c3c(c(O)c1C2=O)C[C@@](O)(C(=O)CO)C[C@@H]3O[C@H]1C[C@H](N)[C@H](O)[C@H](C)O1 [DOXORUBICIN] | 0.04 (≈ 0.0736 µM) | 0.11 (≈ 0.202 µM) | 0.02 (≈ 0.0368 µM) | 0.02 (≈ 0.0368 µM) | 0.08 (≈ 0.147 µM) | 
 | CCCCCCCCCCCCCCCCOC[C@@H](O)COP(=O)([O-])OCC[N+](C)(C)C | 5.4 (≈ 11.2 µM) | 4.9 (≈ 10.2 µM) | 5.4 (≈ 11.2 µM) | 5.5 (≈ 11.4 µM) | 4.9 (≈ 10.2 µM) | inactive
 | CCCCCCCCCCCCCCC(COC[C@H](O)COP(=O)([O-])OCC[N+](C)(C)C)OC (some centres undefined) | 5 (≈ 9.77 µM) | 5.7 (≈ 11.1 µM) | 5.2 (≈ 10.2 µM) | 5.8 (≈ 11.3 µM) | 4.5 (≈ 8.79 µM) | inactive
 | CCCCCCCCCCC/C=C\CC(COC[C@H](O)COP(=O)([O-])OCC[N+](C)(C)C)OC (some centres undefined) | 3.7 (≈ 7.26 µM) | 5.9 (≈ 11.6 µM) | 3.8 (≈ 7.46 µM) | 6.3 (≈ 12.4 µM) | 4 (≈ 7.85 µM) | 
118 (≈ 246 µM) | CCCCCCCCCCC/C=C\CCCOC[C@H](O)COP(=O)([O-])OCC[N+](C)(C)C | > 30 | > 30 | > 30 | > 30 | > 30 | 
